How the values were obtained:
[1] = molecular target: T1, Adenosine receptor A3 (Homo sapiens) (UniProt P0DMS8); assay: Percent displacement of [125I]-AB MECA from human Adenosine A3 receptor expressed in HEK 293 cells at 1 uM; assay type: cell-based; details: HEK293
T1 sequence (whole entry): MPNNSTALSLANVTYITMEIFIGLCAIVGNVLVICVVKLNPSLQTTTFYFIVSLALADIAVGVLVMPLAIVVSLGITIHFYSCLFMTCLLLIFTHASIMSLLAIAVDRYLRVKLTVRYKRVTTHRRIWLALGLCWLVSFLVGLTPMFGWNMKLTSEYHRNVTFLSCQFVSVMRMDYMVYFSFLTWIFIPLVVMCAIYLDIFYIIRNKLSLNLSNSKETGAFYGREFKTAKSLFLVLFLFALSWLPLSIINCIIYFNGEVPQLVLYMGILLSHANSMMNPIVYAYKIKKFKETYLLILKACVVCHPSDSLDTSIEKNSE

[2] = molecular target: Adenosine receptor A2a (Rattus norvegicus) (UniProt P30543); assay: Percent displacement of [3H]ZM-241385 from A2A receptor in rat striatal membrane at 10 uM; assay type: cell membranes; details: Striatum
Chain of Adenosine receptor A2a (Rattus norvegicus) (P30543 whole entry): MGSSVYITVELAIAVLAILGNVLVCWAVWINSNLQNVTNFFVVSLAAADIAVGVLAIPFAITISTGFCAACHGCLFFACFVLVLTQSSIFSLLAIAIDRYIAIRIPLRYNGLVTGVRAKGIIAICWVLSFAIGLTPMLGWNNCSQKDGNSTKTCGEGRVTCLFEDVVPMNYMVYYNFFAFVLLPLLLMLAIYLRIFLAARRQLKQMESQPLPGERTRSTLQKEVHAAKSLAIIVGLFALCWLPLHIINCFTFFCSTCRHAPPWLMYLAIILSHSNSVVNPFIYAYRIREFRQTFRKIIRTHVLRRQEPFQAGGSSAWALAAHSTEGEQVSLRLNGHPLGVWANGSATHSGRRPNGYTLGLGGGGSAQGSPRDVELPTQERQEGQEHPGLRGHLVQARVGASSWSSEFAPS

Adenosine receptor A1 = molecular target: T2, Adenosine receptor A1 (Rattus norvegicus, UniProt P25099); assay: Displacement of [3H]DPCPX from Adenosine A1 receptor of rat cortical membrane
T2 sequence (P25099 whole entry): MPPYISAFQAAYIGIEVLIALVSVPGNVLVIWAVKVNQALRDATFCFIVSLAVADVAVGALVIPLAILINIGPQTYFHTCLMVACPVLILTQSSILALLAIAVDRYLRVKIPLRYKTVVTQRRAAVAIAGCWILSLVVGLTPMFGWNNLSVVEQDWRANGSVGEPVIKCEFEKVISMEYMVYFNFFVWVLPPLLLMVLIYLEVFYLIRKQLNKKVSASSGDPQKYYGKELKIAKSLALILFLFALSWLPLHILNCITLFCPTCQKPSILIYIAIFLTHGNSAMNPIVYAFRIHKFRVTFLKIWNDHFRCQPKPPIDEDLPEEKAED
In short: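 Competition binding on rat brain cortex membranes, displacing the A1 radioligand [3H]DPCPX. Displacement experiments run without GTP.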

Displacement [1] [%] | Displacement [2] [%] | Ki (Adenosine receptor A1) [nM] | Compound
27 | 2 | – | CC(C)(C)c1ccc(C(=O)Nc2nc(-c3ccccc3)cs2)cc1
42 | 3 | 86 | O=C(Nc1nc(-c2ccccc2)cs1)c1cccc(Cl)c1
20 | 6 | 59 | O=C(Nc1nc(-c2ccccc2)cs1)c1ccc(Cl)c(Cl)c1
66 | 13 | 36 | Cc1ccc(C(=O)Nc2nc(-c3ccccc3)cs2)cc1
35 | 9 | 22 | O=C(Nc1nc(-c2ccccc2)cs1)c1ccc([N+](=O)[O-])cc1
63 | 15 | 18 | O=C(Nc1nc(-c2ccccc2)cs1)c1ccc(Cl)cc1
42 | 21 | 39 | O=C(Nc1nc(-c2ccccc2)cs1)c1ccccc1
58 | 14 | 33 | O=C(Nc1nc(-c2ccccc2)cs1)c1ccc(Br)cc1
18 | 0 | 165 | O=C(Nc1nc(-c2ccccc2)cs1)c1ccc(C(F)(F)F)cc1
22 | 17 | 58 | O=C(Nc1nc(-c2ccccc2)cs1)c1ccc(Cl)cc1Cl

— ChEMBL document CHEMBL1133891, “Substituted 4-phenyl-2-(phenylcarboxamido)-1,3-thiazole derivatives as antagonists for the adenosine A(1) receptor” (Bioorg Med Chem Lett, 2001)
